Measured values taken from article PMC8602434 (Drugs in R&D, 2021).

Legend:
Format in all cases: in vivo
[1] = Dog 28-day toxicology study with pharmacokinetic analysis, sc
[2] = Healthy volunteers, multiple-dose arm, sc once daily for 7 days; conditions: human
Summary of the method: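 Double-blind, placebo-controlled abdominal sc dosing once daily for 7 days: 1.0 or 3.0 mg, cohorts of 10 (8 active, 2 placebo). Serial blood on Day 1 (predose to 24 h), peak/trough on Days 2–6, Day 7 (predose to 16 h), then to 48 h after last dose. Validated bioanalytical method. Noncompartmental: Day 7 values as steady state, AUCτ, accumulation ratio. AEs recorded.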

[3] = Rat 28-day toxicology study with toxicokinetic analysis, sc
Summary of the method: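 Male and female CD Sprague Dawley rats (233–264 g male, 172–201 g female). 28-day toxicology study (70 per sex) with daily sc dosing at 0, 1.0, 5.0 or 25.0 mg/kg/day. Blood drawn via sublingual vein, three animals per sex per dose at each time point. Noncompartmental analysis of mean concentration–time data gave AUClast, Cmax, tmax and t½.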

[4] = 1.0 mg sc once daily, Day 7, geometric mean, n=5
[5] = 1.0 mg sc once daily, Day 7, median, n=5
[6] = 1.0 mg sc once daily, Day 7, median, n=8
[7] = 3.0 mg sc once daily, Day 1, geometric mean, n=7
[8] = 3.0 mg sc once daily, Day 1, geometric mean, n=8
[9] = 3.0 mg sc once daily, Day 1, median, n=7
[10] = 3.0 mg sc once daily, Day 1, median, n=8
[11] = 3.0 mg sc once daily, Day 7, geometric mean, n=8
[12] = 3.0 mg sc once daily, Day 7, mean (SD), n=8
[13] = 3.0 mg sc once daily, Day 7, median, n=6
[14] = 3.0 mg sc once daily, Day 7, median, n=8

## CCCC[C@H](NC(C)=O)C(=O)N[C@H]1CCC(=O)NC[C@@H](C(=O)N[C@@H](Cc2c[nH]c3ccccc23)C(N)=O)NC(=O)[C@H](CCCNC(=N)N)NC(=O)[C@@H](Cc2ccccc2)NC(=O)[C@H](Cc2c[nH]cn2)NC1=O [PL8177]
[1]; 1.5- and 9.0-mg doses as printed
  Accumulation ratio (Rac), AUClast day 28/AUClast day 1: 0.8
[1]; 40-mg dose
  Accumulation ratio (Rac), AUClast day 28/AUClast day 1: 1.8
[1]; sc
  Difference between mean Cmax and AUClast values, multiple-dose versus single-dose: < 2 fold
[2]; 1.0 mg sc once daily, Day 1, geometric mean, n=6
  t½: 246 min
[2]; 1.0 mg sc once daily, Day 1, median, n=6
  CL/F: 20.2 L/h
[2]; [4]
  AI (accumulation index): 1.1
  t½: 402 min
[2]; 1.0 mg sc once daily, Day 7, geometric mean, n=8
  AUCτ: 51.2 ng·h/mL
[2]; 1.0 mg sc once daily, Day 7, mean (SD), n=5
  AI (accumulation index): 1.1 (0.1)
[2]; 1.0 mg sc once daily, Day 7, mean (SD), n=8
  AUCτ: 52.9 (15.0) ng·h/mL
[2]; [5]
  AI (accumulation index): 1.1
  AUC∞: 51.8 ng·h/mL
  Vd/Fss: 174 L
[2]; [6]
  AUCτ: 48.3 ng·h/mL
  tmax: 30 min
[2]; [7]
  AUC∞: 169.0 ng·h/mL
  AUC∞/dose: 56.5 ng·h/mL/mg
[2]; [8]
  Cmax: 53.7 ng/mL
  Cmax/dose: 17.9 ng/mL/mg
[2]; 3.0 mg sc once daily, Day 1, mean (SD), n=7
  AUC∞/dose: 57.2 (10.2) ng·h/mL/mg
[2]; 3.0 mg sc once daily, Day 1, mean (SD), n=8
  Cmax/dose: 18.1 (3.2) ng/mL/mg
[2]; [9]
  AUC∞: 159.0 ng·h/mL
  AUC∞/dose: 53.0 ng·h/mL/mg
  CL/F: 18.9 L/h
  t½: 576 min
[2]; [10]
  AUC0–t: 145.0 ng·h/mL
  Cmax: 50.0 ng/mL
[2]; 3.0 mg sc once daily, Day 7, geometric mean, n=6
  AI (accumulation index): 1.4
[2]; [11]
  AUCτ: 174.0 ng·h/mL
  AUCτ/dose: 58.1 ng·h/mL/mg
  Cmax/dose: 19.1 ng/mL/mg
[2]; 3.0 mg sc once daily, Day 7, mean (SD), n=6
  AI (accumulation index): 1.4 (0.2)
[2]; [12]
  AUCτ: 177.0 (36.0) ng·h/mL
  AUCτ/dose: 59.1 (12.0) ng·h/mL/mg
  Cmax/dose: 19.5 (4.52) ng/mL/mg
[2]; [13]
  AI (accumulation index): 1.3
  AUC∞: 200.0 ng·h/mL
[2]; [14]
  AUCτ: 171.0 ng·h/mL
  AUCτ/dose: 57.1 ng·h/mL/mg
[2]; multiple-dose arm
  AEs leading to study discontinuation, serious AEs, or severe AEs: no reports
  Dose linearity for AUC∞ and Cmax: inconclusive
  Intact drug excreted in the urine: ≤ 1%
  Most commonly reported AEs: injection-site pain, erythema, and induration
  Time after dosing at which Cmax was generally reached (tmax): 15 to 45 min
[3]; rat F, 1.0 mg/kg sc daily, Day 14 (truncated curve, 3 data points)
  tmax: 30 min
[3]; rat F, 1.0 mg/kg sc daily, Day 28
  tmax: 30 min
[3]; rat F, 5.0 mg/kg sc daily, Day 14 (truncated curve, 3 data points)
  tmax: 60 min
[3]; rat F, 25.0 mg/kg sc daily, Day 14 (truncated curve, 3 data points)
  tmax: 30 min
[3]; rat F, 25.0 mg/kg sc daily, Day 28
  tmax: 30 min
[3]; rat M, 1.0 mg/kg sc daily, Day 1
  tmax: 30 min
[3]; rat M, 1.0 mg/kg sc daily, Day 14 (truncated curve, 3 data points)
  tmax: 30 min
[3]; rat M, 1.0 mg/kg sc daily, Day 28
  tmax: 30 min
[3]; rat M, 5.0 mg/kg sc daily, Day 14 (truncated curve, 3 data points)
  tmax: 60 min
[3]; rat M, 5.0 mg/kg sc daily, Day 28
  tmax: 30 min
[3]; rat M, 25.0 mg/kg sc daily, Day 28
  tmax: 15 min
